ChEMBL document CHEMBL3352635 (Bioorg Med Chem Lett, 2014)

How the values were obtained:
[1] = Half life in simulated gastric fluid at pH 1.2 by HPLC analysis; format: ADME
Summary of the method: (§1)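 Compounds incubated at 37 °C in simulated gastric fluid (pH 1.2), simulated intestinal fluid (pH 6.8) or 100% human plasma for up to 180 min. […] Half-life estimated from the decay.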

[2] = Metabolic stability in simulated gastric fluid assessed as compound remaining at pH 1.2 after 60 mins by HPLC analysis; format: ADME; settings: read-out: Stability; summary of the method: as §1
[3] = Metabolic stability in simulated gastric fluid assessed as compound remaining at pH 1.2 after 120 mins by HPLC analysis; format: ADME; settings: read-out: Stability; summary of the method: as §1
[4] = Metabolic stability in simulated gastric fluid assessed as compound remaining at pH 1.2 after 30 mins by HPLC analysis; format: ADME; settings: read-out: Stability; summary of the method: as §1
[5] = Metabolic stability in simulated gastric fluid assessed as compound remaining at pH 1.2 after 180 mins by HPLC analysis; format: ADME; settings: read-out: Stability; summary of the method: as §1
[6] = Metabolic stability in simulated gastric fluid assessed as compound remaining at pH 1.2 after 5 mins by HPLC analysis; format: ADME; settings: read-out: Stability; summary of the method: as §1
[7] = Metabolic stability in simulated gastric fluid assessed as compound remaining at pH 1.2 measured immediately by HPLC analysis; format: ADME; settings: read-out: Stability; summary of the method: as §1
[8] = Metabolic stability in simulated gastric fluid assessed as compound remaining at pH 1.2 after 10 mins by HPLC analysis; format: ADME; settings: read-out: Stability; summary of the method: as §1
[9] = Metabolic stability in simulated gastric fluid assessed as compound remaining at pH 1.2 after 15 mins by HPLC analysis; format: ADME; settings: read-out: Stability; summary of the method: as §1
[10] = AUC in Sprague-Dawley rat at 44.83 mg/kg, po; format: ADME, organism-based; parameters: dose 44.83 mg/kg, route oral; settings: plasma
Summary of the method: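 Plasma parent-drug concentration followed over time up to 8 h. AUC in µg*h/mL from the concentration–time profile. Cmax and Tmax taken from the profile.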

in vivo [11] = settings: Sprague-Dawley, rat, po, 10 mg/kg
in vivo [12] = settings: Sprague-Dawley, rat, po, 10 mg/kg; remark: listed apart in the source
in vivo [13] = settings: Sprague-Dawley, rat, plasma, po, 10 mg/kg
in vivo [14] = settings: Sprague-Dawley, rat, plasma, po, 10 mg/kg; remark: listed apart in the source
in vivo [15] = settings: Sprague-Dawley, rat, plasma, po, 10 mg/kg; remark: listed apart in the source

Compound	half-life [1]	remaining at 1 h [2]	remaining at 2 h [3]	remaining at 0.5 h [4]	remaining at 3 h [5]	remaining at 5 min [6]	remaining at 0 min [7]	remaining at 10 min [8]	remaining at 0.25 h [9]	AUC [10]	Cmax at 0.25 h (in vivo [11])	Tmax (in vivo [12])	Cmax at 8 h (in vivo [13])	Cmax at 4 h (in vivo [14])	Cmax at 2 h (in vivo [15])
CCCC(OC(=O)[C@@H](C)c1ccc2cc(OC)ccc2c1)O[N+](=O)[O-] (stereo partly drawn)	< 3 h	75%	58%	83%	39%	96%	100%	94%	83%	–	–	–	–	–	–
CCC(OC(=O)c1ccccc1OC(C)=O)O[N+](=O)[O-] (stereo not drawn)	–	–	–	–	–	–	–	–	–	53600 ng·h/mL	–	–	–	–	–
COc1ccc2cc([C@H](C)C(=O)O)ccc2c1 [NAPROXEN]	–	–	–	–	–	–	–	–	–	–	55000 ng/mL	0.25 h	< 15000 ng/mL	> 20000 ng/mL	> 30000 ng/mL
CCC(OC(=O)[C@@H](C)c1ccc2cc(OC)ccc2c1)O[N+](=O)[O-] (stereo partly drawn)	1 h	51%	39%	62%	7%	94%	100%	90%	74%	–	–	–	–	–	–
CCCCC(OC(=O)[C@@H](C)c1ccc2cc(OC)ccc2c1)O[N+](=O)[O-] (stereo partly drawn)	> 3 h	87%	80%	87%	71%	98%	100%	96%	87%	–	–	–	–	–	–
